Experimental data taken from ChEMBL document CHEMBL1153910, “Salicylate-urea-based soluble epoxide hydrolase inhibitors with high metabolic and chemical stabilities” (Bioorg Med Chem Lett, 2009).
In brackets after ≈: the same amount, converted by molar mass. Blank lines part the entries; values can stand above or below the molecule they belong to. Activity calls are given as the source filed them. The calls are words filed in the database; no cut-off is given here.

What was measured:
[1] = target: T1, Bifunctional epoxide hydrolase 2 (Homo sapiens, UniProt P34913); assay: Inhibition of human soluble epoxide hydrolase by fluorescence assay
T1 sequence (P34913 whole entry): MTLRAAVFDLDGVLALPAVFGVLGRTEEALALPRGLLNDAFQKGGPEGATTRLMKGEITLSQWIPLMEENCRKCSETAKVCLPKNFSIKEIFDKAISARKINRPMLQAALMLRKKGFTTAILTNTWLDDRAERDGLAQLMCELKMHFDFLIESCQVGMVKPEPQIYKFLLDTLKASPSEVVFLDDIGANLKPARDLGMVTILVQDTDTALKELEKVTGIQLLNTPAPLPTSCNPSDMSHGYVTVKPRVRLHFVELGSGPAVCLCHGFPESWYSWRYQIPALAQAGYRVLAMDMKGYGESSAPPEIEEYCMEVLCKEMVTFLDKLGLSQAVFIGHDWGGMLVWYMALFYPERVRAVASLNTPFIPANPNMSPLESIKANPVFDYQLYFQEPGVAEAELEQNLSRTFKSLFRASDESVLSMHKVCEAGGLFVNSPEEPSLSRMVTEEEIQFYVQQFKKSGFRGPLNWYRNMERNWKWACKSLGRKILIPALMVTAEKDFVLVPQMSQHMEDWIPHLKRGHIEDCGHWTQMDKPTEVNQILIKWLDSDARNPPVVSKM
How it was run: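 Recombinant human sEH was used, with inhibition measured by a kinetic fluorescent assay and reported as IC50.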

[2] = Metabolic stability in human liver S9 fraction in presence of NADPH assessed as residual parent compound remaining; type: ADME, subcellular
How it was run: (§1)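 Compounds were incubated with human liver S9 fraction, with or without NADPH. Residual parent compound is given as a percentage remaining.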

[3] = Metabolic stability in human liver S9 fraction in absence of NADPH assessed as residual parent compound remaining; type: ADME, subcellular; how it was run: as §1
[4] = Chemical stability assessed as compound hydrolysis after 15 mins in 40 mM NaOH at 22 degC; type: physicochemical; conditions: 0.25 h
[5] = Solubility in 0.1 M sodium phosphate buffer at pH 7.4
[6] = Octanol-water distribution coefficient, log P of the compound; type: physicochemical
How it was run: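 Partitioning was between buffer-saturated 1-octanol and 0.1 M sodium phosphate buffer, pH 7.4. Compound concentration was measured in each phase, and logP = log10([octanol]/[buffer]).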

[7] = target: T2, Prostaglandin G/H synthase 2 (Homo sapiens) (UniProt P35354); assay: Inhibition of COX2 at 10 uM by fluorescence assay
T2 sequence (whole entry): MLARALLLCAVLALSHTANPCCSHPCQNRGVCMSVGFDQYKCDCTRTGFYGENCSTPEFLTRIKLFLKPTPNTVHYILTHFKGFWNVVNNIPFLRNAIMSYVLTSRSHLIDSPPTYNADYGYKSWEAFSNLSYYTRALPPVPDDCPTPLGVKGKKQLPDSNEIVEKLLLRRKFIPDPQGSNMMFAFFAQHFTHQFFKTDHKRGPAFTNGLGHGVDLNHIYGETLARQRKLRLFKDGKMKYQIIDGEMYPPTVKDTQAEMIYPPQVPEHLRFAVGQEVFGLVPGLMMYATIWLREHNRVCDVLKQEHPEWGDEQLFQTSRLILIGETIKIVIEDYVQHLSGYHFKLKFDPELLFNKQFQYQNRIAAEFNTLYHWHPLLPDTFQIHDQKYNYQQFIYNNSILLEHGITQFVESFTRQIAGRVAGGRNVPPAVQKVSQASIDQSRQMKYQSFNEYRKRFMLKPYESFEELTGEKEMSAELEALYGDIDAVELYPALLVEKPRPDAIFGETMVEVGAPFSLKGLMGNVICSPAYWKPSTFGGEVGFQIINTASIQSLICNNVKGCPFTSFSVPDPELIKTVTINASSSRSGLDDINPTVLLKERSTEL

[8] = AUC (0 to 24 hrs) in dog at 0.3 mg/kg, po; type: ADME, organism-based, Canis lupus familiaris; design: time < 24 hr, dose 0.3 mg/kg, route oral; conditions: plasma
How it was run: (§2)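 Dogs were dosed by oral gavage at 0.3 mg/kg in tri-olein-rich oil. Blood concentration–time profiles were followed, and pharmacokinetic parameters were derived from those profiles.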

[9] = Chemical stability assessed as compound remaining after 7 hrs in 40 mM NaOH at 22 degC; type: physicochemical; conditions: read-out: Activity
[10] = Tmax in dog at 0.3 mg/kg, po; type: ADME, organism-based, Canis lupus familiaris; design: dose 0.3 mg/kg, route oral; conditions: in vivo; how it was run: as §2
[11] = Half life in dog at 0.3 mg/kg, po; type: ADME, organism-based, Canis lupus familiaris; design: dose 0.3 mg/kg, route oral; conditions: in vivo; how it was run: as §2
[12] = target: Prostaglandin G/H synthase 1 (Homo sapiens) (UniProt P23219); assay: Inhibition of COX1 at 10 uM by fluorescence assay
Sequence of Prostaglandin G/H synthase 1 (Homo sapiens) (P23219 whole entry): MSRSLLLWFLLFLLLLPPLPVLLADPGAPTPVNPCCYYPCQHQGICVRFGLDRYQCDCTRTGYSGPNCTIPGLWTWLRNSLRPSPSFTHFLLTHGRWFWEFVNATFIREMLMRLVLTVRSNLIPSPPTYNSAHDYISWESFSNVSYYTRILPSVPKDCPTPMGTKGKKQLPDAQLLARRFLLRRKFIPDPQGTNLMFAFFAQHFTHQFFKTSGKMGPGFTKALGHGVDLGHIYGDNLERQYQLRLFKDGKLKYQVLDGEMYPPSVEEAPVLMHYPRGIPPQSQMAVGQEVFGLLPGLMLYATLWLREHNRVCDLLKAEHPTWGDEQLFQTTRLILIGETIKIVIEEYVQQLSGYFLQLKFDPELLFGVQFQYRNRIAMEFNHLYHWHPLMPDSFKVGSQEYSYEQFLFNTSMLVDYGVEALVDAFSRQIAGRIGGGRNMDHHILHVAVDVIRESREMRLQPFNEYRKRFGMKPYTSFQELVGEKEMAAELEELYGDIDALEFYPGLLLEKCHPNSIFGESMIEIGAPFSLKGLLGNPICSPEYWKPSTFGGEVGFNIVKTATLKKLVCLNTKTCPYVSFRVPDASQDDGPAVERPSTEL

[13] = Cmax in dog at 0.3 mg/kg, po; type: ADME, organism-based, Canis lupus familiaris; design: dose 0.3 mg/kg, route oral; conditions: in vivo; how it was run: as §2
[14] = AUC (0 to infinity) in dog at 0.3 mg/kg, po; type: ADME, organism-based, Canis lupus familiaris; design: time infinity, dose 0.3 mg/kg, route oral; conditions: plasma; how it was run: as §2
[15] = Chemical stability in 40 mM NaOH at 22 degC; type: physicochemical

SMILES: COc1ccc(NC(=O)NC23CC4CC(CC(C4)C2)C3)cc1
IC50 [1]: 14 nM

SMILES: COC(=O)c1cccc(NC(=O)NC23CC4CC(CC(C4)C2)C3)c1
IC50 [1]: 14 nM

IC50 [1]: 28 nM
SMILES: O=C(Nc1cccc(O)c1)NC12CC3CC(CC(C3)C1)C2

IC50 [1]: 3.1 nM
SMILES: COC(=O)CCCc1ccc(NC(=O)NC23CC4CC(CC(C4)C2)C3)cc1

Stability [2]: 31% | Stability [3]: 32% | Stability [4]: Unstable | IC50 [1]: 11 nM
SMILES: O=C(Nc1ccc(OC(=O)c2ccccc2)cc1)NC12CC3CC(CC(C3)C1)C2

solubility [5]: 199000 µg/mL (≈ 602000 µM) | logP ([6]; read-out: logP): 1.6 | IC50 [1]: 71 nM
SMILES: O=C(Nc1ccc(C(=O)O)c(O)c1)NC12CC3CC(CC(C3)C1)C2

IC50 [1]: 24 nM
SMILES: O=C(Nc1ccc(O)cc1)NC12CC3CC(CC(C3)C1)C2

Stability [2]: < 0.1% | Stability [3]: < 0.1% | Stability [4]: Unstable | IC50 [1]: 3.9 nM
SMILES: CC(=O)Oc1ccc(NC(=O)NC23CC4CC(CC(C4)C2)C3)cc1

IC50 [1]: 35 nM
SMILES: CN1CCN(C(=O)c2cccc(NC(=O)NC34CC5CC(CC(C5)C3)C4)c2)CC1

Stability [2]: 56%
SMILES: CCOCCOCCOc1cccc(NC(=O)NC23CC4CC(CC(C4)C2)C3)c1

SMILES: O=C(Nc1cccc(OC(=O)c2ccccc2)c1)NC12CC3CC(CC(C3)C1)C2
IC50 [1]: 5.1 nM

IC50 [1]: 5.8 nM
SMILES: CC(=O)Oc1cccc(NC(=O)NC23CC4CC(CC(C4)C2)C3)c1

IC50 [1]: 365 nM
SMILES: O=C(Nc1cccc(C(=O)O)c1)NC12CC3CC(CC(C3)C1)C2

IC50 [1]: 126 nM
SMILES: O=C(O)CCc1ccc(NC(=O)NC23CC4CC(CC(C4)C2)C3)cc1

IC50 [1]: 1410 nM
SMILES: O=C(Nc1ccc(C(=O)O)cc1)NC12CC3CC(CC(C3)C1)C2

SMILES: O=C(Nc1cccc(C(=O)N2CCOCC2)c1)NC12CC3CC(CC(C3)C1)C2
IC50 [1]: 25 nM

SMILES: COC(=O)c1ccc(NC(=O)NC23CC4CC(CC(C4)C2)C3)cc1O
Activity [7]: inactive | solubility [5]: 200 µg/mL (≈ 581 µM) | AUC(0-t) at 24 h [8]: 0.189 µM·h | Stability [2]: 89% | remaining at 7 h [9]: 80% | Tmax [10]: 1 h | half-life [11]: 7.9 h | logP [6]: > 4.1 | Activity [12]: inactive | Stability [3]: 93% | Cmax [13]: 45 nM | AUC(0-inf) [14]: 0.209 µM·h | IC50 [1]: 2.8 nM

IC50 [1]: 17 nM
SMILES: O=C(Nc1ccccc1)NC12CC3CC(CC(C3)C1)C2

IC50 [1]: 392 nM
SMILES: O=C(O)Cc1ccc(NC(=O)NC23CC4CC(CC(C4)C2)C3)cc1

solubility [5]: 400 µg/mL (≈ 1220 µM) | Stability [2]: 95% | logP [6]: > 3.9 | half-life [15]: 2 h | Stability [3]: 97% | IC50 [1]: 4.1 nM
SMILES: COC(=O)c1ccc(NC(=O)NC23CC4CC(CC(C4)C2)C3)cc1

IC50 [1]: 2.2 nM
SMILES: COC(=O)CCc1ccc(NC(=O)NC23CC4CC(CC(C4)C2)C3)cc1

IC50 [1]: 4.7 nM
SMILES: COc1cccc(NC(=O)NC23CC4CC(CC(C4)C2)C3)c1

AUC(0-t) at 24 h [8]: 0.0522 µM·h | Tmax [10]: 0.5 h | half-life [11]: 2.9 h | Cmax [13]: 18 nM | AUC(0-inf) [14]: 0.0524 µM·h
SMILES: O=C(O)CCCCCCCCCCCNC(=O)NC12CC3CC(CC(C3)C1)C2

SMILES: O=C(Nc1cccc(C(=O)N2CCC(N3CCOCC3)CC2)c1)NC12CC3CC(CC(C3)C1)C2
IC50 [1]: 29 nM

IC50 [1]: 139 nM
SMILES: O=C(Nc1ccccc1O)NC12CC3CC(CC(C3)C1)C2

IC50 [1]: 8540 nM
SMILES: COc1ccccc1NC(=O)NC12CC3CC(CC(C3)C1)C2

IC50 [1]: 4 nM
SMILES: COC(=O)Cc1ccc(NC(=O)NC23CC4CC(CC(C4)C2)C3)cc1

IC50 [1]: 116 nM
SMILES: O=C(Nc1ccc(O)c(C(=O)O)c1)NC12CC3CC(CC(C3)C1)C2

IC50 [1]: 19.9 nM
SMILES: O=C(O)CCCc1ccc(NC(=O)NC23CC4CC(CC(C4)C2)C3)cc1

SMILES: COC(=O)c1cc(NC(=O)NC23CC4CC(CC(C4)C2)C3)ccc1O
Stability [2]: 51% | Stability [3]: 46% | IC50 [1]: 12 nM
